Measurements taken from ChEMBL document CHEMBL1221317, “S-benzylisothiourea derivatives as small-molecule inhibitors of indoleamine-2,3-dioxygenase” (Bioorg Med Chem Lett, 2010).
Calls of active or inactive are those of the source. No cut-off for these calls is given here.

Legend:
[1] = target: T1, Indoleamine 2,3-dioxygenase 1 (Homo sapiens, UniProt P14902); experiment: Inhibition of indoleamine-2,3-dioxygenase in human A431 cells assessed as inhibition of IFN-gamma-stimulated kynurenine production; assay type: cell-based, A-431
Outline: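 A431 cells (2.0 × 10⁵ cells/mL) were seeded and grown overnight. Serial DMSO dilutions of compound were added and incubated for 24 h more. Then 7% (v/v) aqueous trichloroacetic acid and 2% (w/v) p-dimethylaminobenzaldehyde in acetic acid (2:5) were added, and the kynurenine-derived yellow colour was read at 460 nm.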
Target sequence in this assay (P14902 whole entry): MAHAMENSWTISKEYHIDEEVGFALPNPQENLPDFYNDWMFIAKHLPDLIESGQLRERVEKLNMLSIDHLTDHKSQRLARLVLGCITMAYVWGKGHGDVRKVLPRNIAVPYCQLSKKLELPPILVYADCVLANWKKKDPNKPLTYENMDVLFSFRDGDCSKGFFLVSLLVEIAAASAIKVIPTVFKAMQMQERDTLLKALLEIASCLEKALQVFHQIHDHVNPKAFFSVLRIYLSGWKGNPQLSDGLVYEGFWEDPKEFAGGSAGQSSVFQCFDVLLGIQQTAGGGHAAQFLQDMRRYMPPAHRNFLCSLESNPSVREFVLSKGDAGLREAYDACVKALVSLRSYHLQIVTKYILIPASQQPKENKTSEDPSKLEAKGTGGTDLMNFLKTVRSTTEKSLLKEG

[2] = target: T1, Indoleamine 2,3-dioxygenase 1; experiment: Inhibition of indoleamine-2,3-dioxygenase
Outline: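 Recombinant IDO, in 50 mM potassium phosphate buffer (pH 6.5) with 20 mM neutralized ascorbic acid, catalase, methylene blue and L-Trp. Incubated at 37 °C for 60 min, then stopped with 30% (w/v) trichloroacetic acid and heated at 50 °C for 15 min. After centrifugation, the supernatant was mixed with 2% (w/v) p-dimethylaminobenzaldehyde in acetic acid to detect kynurenine colorimetrically.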
Target sequence in this assay (P14902 whole entry): as above

A-431 = experiment: Inhibition of indoleamine-2,3-dioxygenase expression in human A431 cells at 10 uM; assay type: functional, cell-based
Outline: (§1)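 A431 cells were precultured for 24 h, given fresh medium, and treated with compound with or without IFN-γ (5 ng/ml). Culture media and cell extracts were then collected. IDO and α-tubulin in the lysates were detected by western blot, and kynurenine concentration was measured in the culture medium.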

[3] = target: T1, Indoleamine 2,3-dioxygenase 1; experiment: Inhibition of indoleamine-2,3-dioxygenase in human A431 cells assessed as inhibition of IFN-gamma-stimulated kynurenine production at 10 uM; assay type: cell-based; conditions: A-431; outline: as §1
Target sequence in this assay (P14902 whole entry, looked up): as the sequence (P14902 whole entry) above

| Compound | IC50 [1] | IC50 [2] | inhibition (A-431) | inhibition [3] |
| --- | --- | --- | --- | --- |
| CC(C)(C)c1ccc(CSC(=N)N)cc1 | > 20 µM | > 100 µM | – | – |
| O=S(=O)(O)c1ccc(Cl)cc1 | > 20 µM | > 100 µM | – | – |
| O=S(O)c1ccc(Cl)cc1 | > 20 µM | > 100 µM | – | – |
| CCc1ccc(CSC(=N)N)cc1 | 2.5 µM | 16 µM | – | – |
| N=C(N)SCc1ccc(Cl)c(Cl)c1 | 7.3 µM | 17 µM | – | – |
| CS(=O)(=O)c1ccc(CSC(=N)N)cc1 | > 10 µM | > 100 µM | – | – |
| CSC(=N)NCCc1ccc(Cl)cc1 | > 20 µM | > 100 µM | – | – |
| SCc1ccc(Cl)c(Cl)c1 | 1.1 µM | 0.1 µM | – | – |
| N=C(N)SCc1ccc(C(F)(F)F)cc1 | 1.2 µM | 2.6 µM | – | – |
| N=C(N)SCc1ccc([N+](=O)[O-])cc1 | 2.2 µM | 11 µM | – | – |
| N=C(N)SCc1ccc(Cl)cc1 | 0.6 µM | 2.2 µM | inactive | Active |
| C/N=C(\NC)SCc1ccc(Cl)cc1 | > 20 µM | 21 µM | – | – |
| SCc1ccccc1 [BENZENEMETHANETHIOL] | 13 µM | 1.7 µM | – | – |
| NC(=O)NCc1ccc(Cl)cc1 | > 20 µM | > 100 µM | – | – |
| SCc1ccc(Cl)cc1 | 1.1 µM | 3.2 µM | – | – |
| N=C(N)SCCc1ccccc1Cl | > 20 µM | > 100 µM | – | – |
| N=C(N)SCc1ccc(Br)cc1 | 0.8 µM | 1.3 µM | – | – |
| N=C(N)SCc1ccccc1 | > 10 µM | 61 µM | – | – |
| SCc1ccccc1Cl | 15 µM | 1.2 µM | – | – |
| COc1ccc(CS)cc1 | 9.4 µM | 1.4 µM | – | – |
| N=C(N)SCc1ccccc1Cl | 4.8 µM | 10 µM | – | – |

| Compound | IC50 [1] | IC50 [2] | inhibition (A-431) | inhibition [3] |
| --- | --- | --- | --- | --- |
| CC(C)c1ccc(CSC(=N)N)cc1 | > 20 µM | > 100 µM | – | – |
| NCCc1ccc(Cl)cc1 | > 20 µM | > 100 µM | – | – |
| N=C(N)SCc1ccc(F)cc1 | 2 µM | 13 µM | – | – |
| N=C(N)SCc1ccc(C(=O)O)cc1 | > 20 µM | > 100 µM | – | – |
| Cc1ccc(CS)cc1 | 6.5 µM | 1.3 µM | – | – |
| Cc1ccc(CSC(=N)N)cc1 | 6.8 µM | 30 µM | – | – |
| N=C(N)SCc1ccc(Cl)cc1Cl | 1.1 µM | 0.4 µM | – | – |
| SCc1ccc(Cl)cc1Cl | 4.6 µM | 3.5 µM | – | – |
| Fc1ccc(CS)cc1 | 1.9 µM | 1.8 µM | – | – |
| OCc1ccc(Cl)cc1 | > 20 µM | > 100 µM | – | – |
| COc1ccc(CSC(=N)N)cc1 | 10 µM | 52 µM | – | – |
| Sc1ccc(Cl)cc1 | > 20 µM | 1.9 µM | – | – |
| NC(=S)NCCc1ccc(Cl)cc1 | > 20 µM | 100 µM | – | – |
| NC(=S)Nc1ccc(Cl)cc1 | > 20 µM | > 100 µM | – | – |
| NCc1ccc(Cl)cc1 | > 20 µM | > 100 µM | – | – |
| N=C(N)SCc1cccc(Cl)c1 | 1.4 µM | 4.6 µM | – | – |
| N=C(N)SCc1ccc(C(=O)c2ccccc2)cc1 | > 20 µM | > 100 µM | – | – |
| CSC(=N)Nc1ccc(Cl)cc1 | > 20 µM | > 100 µM | – | – |
| N=C(N)SCCc1ccc(Cl)cc1 | > 20 µM | 57 µM | – | – |
| N=C(N)SCCc1cccc(Cl)c1 | > 20 µM | > 100 µM | – | – |
| N#Cc1ccc(CSC(=N)N)cc1 | 2.6 µM | 19 µM | – | – |
